Measured values reported in PMC3082041 (Cancer Chemotherapy and Pharmacology, 2010).
Read-outs that look alike come from different tables or passages of the source.

How the values were obtained:
[1] = tested on: patients with advanced solid tumors; assay: Phase I dose escalation, drug-related adverse events; format: in vivo, human (Japanese patients)
Summary of the method: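 Open, non-randomised escalation in three-patient cohorts at 200, 400, 800 and 1,200 mg/m2 oral bid. Tablets taken >2 h after breakfast and supper for 28 consecutive days, with a single dose on day 1. Toxicity graded weekly by NCI-CTC v2.0. DLT: grade 3/4 non-haematologic or grade 4 haematologic toxicity. MTD: DLT in >33% within 4 weeks.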

[2] = published clinical result; cited from earlier work
[3] = tested on: liver cytochrome P450, CYP1A1/2; details: non-clinical studies; cited from earlier work
[4] = Plasma pharmacokinetics of TSU-68; format: in vivo, human (Japanese patients); details: for AUC(0-t) / Cmax / half-life / Tmax: human, oral
[5] = tested on: advanced solid tumors; assay: Antitumor effect; format: in vivo, human (Japanese patients)
Summary of the method: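 Tumours measured before treatment and at 4 weeks, scored by Japan Society for Cancer Therapy (WHO-based) criteria. PR: ≥50% shrinkage held ≥4 weeks. NC: <50% shrinkage or ≤25% enlargement held ≥4 weeks. PD: ≥25% enlargement or new lesions. Tumour-type-related markers measured before therapy. Patients with progression were taken off study.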

[6] = tested on: Caucasian patients; details: cited from earlier work
[7] = Total, all dose levels (N = 15), 28-days administration

Structure (SMILES): Cc1[nH]c(/C=C2\C(=O)Nc3ccccc32)c(C)c1CCC(=O)O [TSU-68, (Z)-3-[2,4-dimethyl-5-(2-oxo-1,2-dihydro-indol-3-ylidenemethyl)-1H-pyrrol-3-yl]-propionic acid]
- Abdominal pain, patients (%) [1, 7]: (33) %
- Alanine aminotransferase increased, number of patients [1, 7]: 3
- Alanine aminotransferase increased, patients (%) [1, 7]: (20) %
- Albumin decreased, number of patients [1, 7]: 6
- Alkaline phosphatase increased, number of patients [1, 7]: 6
- Anemia, number of patients [1, 7]: 1
- Arrhythmia, number of patients [1, 7]: 1
- Chest pain, number of patients [1, 7]: 3
- Chest pain, patients (%) [1, 7]: (20) %
- Face edema, number of patients [1, 7]: 5
- Face edema, patients (%) [1, 7]: (33) %
- Fatigue, number of patients [1, 7]: 9
- Nausea, number of patients [1, 7]: 4
- Thrombocytopenia, number of patients [1, 7]: 1
- Total protein decreased, number of patients [1, 7]: 3
- Total protein decreased, patients (%) [1, 7]: (20) %
- Upper abdominal pain, number of patients [1, 7]: 4
- Urine discoloration, number of patients [1, 7]: 15
- Urine discoloration, patients (%) [1, 7]: (100) %
- Vomiting, number of patients [1, 7]: 3
- Vomiting, patients (%) [1, 7]: (20) %
- recommended dose for further studies ([1]; continuous oral bid between meals): less than 800 mg/m^2 bid
- tolerable dose for continuing treatment ([1]; oral bid between meals): ≤ 800 mg/m^2 bid
- acceptable dosage level in daily administration ([1]; oral, between meals, estimated): 800 mg/m^2 bid
- AUC on day 56 compared with day 28 [2]: similar
- induction of liver cytochrome P450, CYP1A1/2 [3]: causes induction of liver cytochrome P450, CYP1A1/2
- time to reach Cmax ([4]; after the first dose, plasma): ~ 2.5 h
- AUC(0-t) ([4]; plasma, 200 mg/m2, AUC0–t, 200 mg/m^2, Day 1, 3 patients, plasma): 45.6 ± 21 µg·h/mL
- AUC(0-t) ([4]; plasma, 200 mg/m2, AUC0–t, 200 mg/m^2, Day 8, 3 patients, plasma): 20.6 ± 6.2 µg·h/mL
- AUC(0-t) ([4]; plasma, 200 mg/m2, AUC0–t, 200 mg/m^2, Day 29, 3 patients, plasma): 21.2 ± 9.5 µg·h/mL
- Cmax ([4]; plasma, 200 mg/m2, Cmax, 200 mg/m^2, Day 1, 3 patients, plasma): 10.6 ± 6.04 µg/mL
- Cmax ([4]; plasma, 200 mg/m2, Cmax, 200 mg/m^2, Day 8, 3 patients, plasma): 6.67 ± 3.7 µg/mL
- Cmax ([4]; plasma, 200 mg/m2, Cmax, 200 mg/m^2, Day 29, 3 patients, plasma): 6.35 ± 3.77 µg/mL
- half-life ([4]; plasma, 200 mg/m2, T1/2, 200 mg/m^2, Day 1, 3 patients, plasma): 8.03 ± 3.82 h
- half-life ([4]; plasma, 200 mg/m2, T1/2, 200 mg/m^2, Day 8, 3 patients, plasma): 4.8 ± 2.14 h
- half-life ([4]; plasma, 200 mg/m2, T1/2, 200 mg/m^2, Day 29, 3 patients, plasma): 3.59 ± 1.71 h
- Tmax ([4]; plasma, 200 mg/m2, Tmax, 200 mg/m^2, Day 1, 3 patients, plasma): 2.3 ± 1.5 h
- Tmax ([4]; plasma, 200 mg/m2, Tmax, 200 mg/m^2, Day 8, 3 patients, plasma): 1.7 ± 0.3 h
- Tmax ([4]; plasma, 200 mg/m2, Tmax, 200 mg/m^2, Day 29, 3 patients, plasma): 1.7 ± 0.8 h
- AUC(0-t) ([4]; plasma, 400 mg/m2, AUC0–t, 400 mg/m^2, Day 1, 3 patients, plasma): 58.2 ± 16.8 µg·h/mL
- AUC(0-t) ([4]; plasma, 400 mg/m2, AUC0–t, 400 mg/m^2, Day 8, 3 patients, plasma): 25 ± 9.4 µg·h/mL
- AUC(0-t) ([4]; plasma, 400 mg/m2, AUC0–t, 400 mg/m^2, Day 29, 2 patients, plasma): 22.9 µg·h/mL
- Cmax ([4]; plasma, 400 mg/m2, Cmax, 400 mg/m^2, Day 1, 3 patients, plasma): 11.7 ± 3.81 µg/mL
- Cmax ([4]; plasma, 400 mg/m2, Cmax, 400 mg/m^2, Day 8, 3 patients, plasma): 7.21 ± 1.06 µg/mL
- Cmax ([4]; plasma, 400 mg/m2, Cmax, 400 mg/m^2, Day 29, 2 patients, plasma): 6.35 µg/mL
- half-life ([4]; plasma, 400 mg/m2, T1/2, 400 mg/m^2, Day 1, 3 patients, plasma): 7.89 ± 4.04 h
- half-life ([4]; plasma, 400 mg/m2, T1/2, 400 mg/m^2, Day 8, 3 patients, plasma): 3.53 ± 0.43 h
- half-life ([4]; plasma, 400 mg/m2, T1/2, 400 mg/m^2, Day 29, 2 patients, plasma): 5.36 h
- Tmax ([4]; plasma, 400 mg/m2, Tmax, 400 mg/m^2, Day 1, 3 patients, plasma): 2.5 ± 1.3 h
- Tmax ([4]; plasma, 400 mg/m2, Tmax, 400 mg/m^2, Day 8, 3 patients, plasma): 1.8 ± 0.3 h
- Tmax ([4]; plasma, 400 mg/m2, Tmax, 400 mg/m^2, Day 29, 2 patients, plasma): 1 h
- AUC(0-t) ([4]; plasma, 800 mg/m2, AUC0–t, 800 mg/m^2, Day 1, 6 patients, plasma): 83.3 ± 32.7 µg·h/mL
- AUC(0-t) ([4]; plasma, 800 mg/m2, AUC0–t, 800 mg/m^2, Day 8, 5 patients, plasma): 44.6 ± 17.3 µg·h/mL
- AUC(0-t) ([4]; plasma, 800 mg/m2, AUC0–t, 800 mg/m^2, Day 29, 4 patients, plasma): 30 ± 16.7 µg·h/mL
- Cmax ([4]; plasma, 800 mg/m2, Cmax, 800 mg/m^2, Day 1, 6 patients, plasma): 14.6 ± 5.65 µg/mL
- Cmax ([4]; plasma, 800 mg/m2, Cmax, 800 mg/m^2, Day 8, 5 patients, plasma): 10.6 ± 1.83 µg/mL
- Cmax ([4]; plasma, 800 mg/m2, Cmax, 800 mg/m^2, Day 29, 4 patients, plasma): 10.7 ± 4.69 µg/mL
- half-life ([4]; plasma, 800 mg/m2, T1/2, 800 mg/m^2, Day 1, 6 patients, plasma): 9.93 ± 6.01 h
- half-life ([4]; plasma, 800 mg/m2, T1/2, 800 mg/m^2, Day 8, 5 patients, plasma): 4.31 ± 2.72 h
- half-life ([4]; plasma, 800 mg/m2, T1/2, 800 mg/m^2, Day 29, 4 patients, plasma): 4.37 ± 4.05 h
- Tmax ([4]; plasma, 800 mg/m2, Tmax, 800 mg/m^2, Day 1, 6 patients, plasma): 2.8 ± 1.1 h
- Tmax ([4]; plasma, 800 mg/m2, Tmax, 800 mg/m^2, Day 8, 5 patients, plasma): 1.5 ± 0.4 h
- Tmax ([4]; plasma, 800 mg/m2, Tmax, 800 mg/m^2, Day 29, 4 patients, plasma): 2.1 ± 0.3 h
- Cmax ([4]; plasma, 1200 mg/m^2, Cmax, 1,200 mg/m^2, Day 1, 3 patients, plasma): 16 ± 1.91 µg/mL
- Cmax ([4]; plasma, 1200 mg/m^2, Cmax, 1,200 mg/m^2, Day 8, 3 patients, plasma): 8.15 ± 4.22 µg/mL
- Cmax ([4]; plasma, 1200 mg/m^2, Cmax, 1,200 mg/m^2, Day 29, 3 patients, plasma): 6.71 ± 0.884 µg/mL
- half-life ([4]; plasma, 1200 mg/m^2, T1/2, 1,200 mg/m^2, Day 1, 3 patients, plasma): 8.33 ± 4.65 h
- half-life ([4]; plasma, 1200 mg/m^2, T1/2, 1,200 mg/m^2, Day 8, 3 patients, plasma): 2.78 ± 0.9 h
- half-life ([4]; plasma, 1200 mg/m^2, T1/2, 1,200 mg/m^2, Day 29, 3 patients, plasma): 4.84 ± 3.29 h
- Tmax ([4]; plasma, 1200 mg/m^2, Tmax, 1,200 mg/m^2, Day 1, 3 patients, plasma): 2.2 ± 0.8 h
- Tmax ([4]; plasma, 1200 mg/m^2, Tmax, 1,200 mg/m^2, Day 8, 3 patients, plasma): 1.8 ± 0.3 h
- Tmax ([4]; plasma, 1200 mg/m^2, Tmax, 1,200 mg/m^2, Day 29, 3 patients, plasma): 1.7 ± 0.3 h
- trough plasma level versus IC50 for VEGF and PDGF receptors cellular assay ([4]; steady-state exposure, 200 mg/m^2, IC50 from ref 16): above the IC50
- partial or complete responses ([5]; 15 patients, 200-1,200 mg/m^2 bid): No partial or complete responses were seen
- patients with stable disease ([5]; non-small cell lung cancer 2, thymoma 1, peritoneal sarcoma 1): Four
- AUC ([6]; day 1, Caucasian patients): 70 µg·h/mL
- AUC ([6]; day 28, Caucasian patients): 32 µg·h/mL
